# Experimental data published in ChEMBL document CHEMBL1124766, “Novel benzamides as selective and potent gastric prokinetic agents. 1. Synthesis and structure-activity relationships of N-[(2-morpholinyl)alkyl]benzamides” (1990).
# Tests used:
# [1] = tested on: Rattus norvegicus; test: Evaluated for the effects on the gastric emptying rates of phenol red semisolid meal through the stomach in rats, at a dose of 2.0 mg/Kg administered perorally.; assay type: functional
# Method in brief: (§1)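 Mice or rats fasted 18 h. Compound suspended in 0.5% tragacanth given orally 60 min before a gavaged meal of 0.05% phenol red in 1.5% aqueous methylcellulose (0.2 mL/mouse, 1.5 mL/rat). Animals killed 15 min later; phenol red left in stomach measured (Scarpignato method). Emptying expressed as % enhancement over tragacanth-control mean; Duncan's multiple range test.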
# [2] = tested on: Rattus norvegicus; test: Evaluated for the effects on the gastric emptying rates of phenol red semisolid meal through the stomach in rats, at a dose of 5.0 mg/kg administered perorally; assay type: functional; conditions: route oral; method in brief: as §1
# [3] = tested on: Mus musculus; test: Evaluated for the effects on the gastric emptying rates of phenol red semisolid meal through the stomach in mouse, at a dose of 2 mg/kg administered perorally; assay type: functional; conditions: route oral; method in brief: as §1
# [4] = tested on: Mus musculus; test: Evaluated for the effects on the gastric emptying rates of phenol red semisolid meal through the stomach in mouse, at a dose of 1 mg/kg administered perorally; assay type: functional; conditions: route oral; method in brief: as §1
# [5] = tested on: Rattus norvegicus; test: Evaluated for the effects on the gastric emptying rates of phenol red semisolid meal through the stomach in rats, at a dose of 0.5 mg/kg administered perorally; assay type: functional; conditions: route oral; method in brief: as §1
# [6] = tested on: Mus musculus; test: Evaluated for the effects on the gastric emptying rates of phenol red semisolid meal through the stomach in mouse, at a dose of 5 mg/kg administered perorally; assay type: functional; conditions: route oral; method in brief: as §1
# [7] = tested on: Rattus norvegicus; test: Evaluated for the effects on the gastric emptying rates of phenol red semisolid meal through the stomach in rats, at a dose of 10.0 mg/kg administered perorally; assay type: functional; conditions: route oral; method in brief: as §1
# [8] = tested on: Rattus norvegicus; test: Evaluated for the effects on the gastric emptying rates of phenol red semisolid meal through the stomach in rats, at a dose of 2.0 mg/kg administered perorally; assay type: functional; conditions: route oral; method in brief: as §1
# [9] = tested on: Mus musculus; test: Evaluated for the effects on the gastric emptying rates of phenol red semisolid meal through the stomach in mouse, at a dose of 0.5 mg/kg administered perorally; assay type: functional; conditions: route oral; method in brief: as §1
# [10] = tested on: Rattus norvegicus; test: Evaluated for the effects on the gastric emptying rates of resin pellets solid meal through the stomach in rats, at a dose of 2.0 mg/Kg administered perorally; assay type: functional
# Method in brief: (§2)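 Rats fasted 18 h. Compound suspended in 0.5% tragacanth given orally 30 min before 40 resin pellets (Amberlite IRA-93, 1-mm) are delivered into the stomach by tube. Animals killed 1 h later and pellets remaining in the stomach counted (Jacoby method). Result given as % enhancement over tragacanth-control mean; Duncan's multiple range test.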
# [11] = tested on: Rattus norvegicus; test: Evaluated for the effects on the gastric emptying rates of phenol red semisolid meal through the stomach in rats, at a dose of 10.0 mg/Kg administered perorally; assay type: functional; method in brief: as §1
# [12] = tested on: Rattus norvegicus; test: Evaluated for the effects on the gastric emptying rates of resin pellets solid meal through the stomach in rats, at a dose of 10 mg/Kg administered perorally; assay type: functional; method in brief: as §2
# [13] = tested on: Mus musculus; test: Evaluated for the effects on the gastric emptying rates of phenol red semisolid meal through the stomach in mouse, at a dose of 0.5 mg/Kg administered perorally; assay type: functional; method in brief: as §1
# [14] = tested on: Mus musculus; test: Evaluated for the effects on the gastric emptying rates of phenol red semisolid meal through the stomach in mouse, at a dose of 5 mg/Kg administered perorally; assay type: functional; method in brief: as §1
# [15] = tested on: Rattus norvegicus; test: Evaluated for the effects on the gastric emptying rates of resin pellets solid meal through the stomach in rats, at a dose of 5.0 mg/Kg administered perorally; assay type: functional; method in brief: as §2
# [16] = tested on: Rattus norvegicus; test: Evaluated for the effects on the gastric emptying rates of phenol red semisolid meal through the stomach in rats, at a dose of 5.0 mg/Kg administered perorally; assay type: functional; method in brief: as §1
# [17] = tested on: Mus musculus; test: Evaluated for the effects on the gastric emptying rates of phenol red semisolid meal through the stomach in mouse, at a dose of 1 mg/Kg administered perorally; assay type: functional; method in brief: as §1
# [18] = tested on: Rattus norvegicus; test: Evaluated for the effects on the gastric emptying rates of phenol red semisolid meal through the stomach in rats, at a dose of 0.5 mg/Kg administered perorally; assay type: functional; method in brief: as §1
# [19] = tested on: Mus musculus; test: Evaluated for the effects on the gastric emptying rates of phenol red semisolid meal through the stomach in mouse, at a dose of 2 mg/Kg administered perorally; assay type: functional; method in brief: as §1
# [20] = tested on: Mus musculus; test: Evaluated for the effects on the gastric emptying rates of phenol red semisolid meal through the stomach in mouse, at a dose of 2 mg/kg administered perorally (po); (p<0.01); assay type: functional; method in brief: as §1
# [21] = tested on: Rattus norvegicus; test: Evaluated for the effects on the gastric emptying rates of resin pellets solid meal through the stomach in rats, at a dose of 2.0 mg/kg administered perorally; assay type: functional; conditions: route oral; method in brief: as §2
# [22] = tested on: Rattus norvegicus; test: Evaluated for the effects on the gastric emptying rates of resin pellets solid meal through the stomach in rats, at a dose of 5.0 mg/kg administered perorally; assay type: functional; conditions: route oral; method in brief: as §2
# [23] = target: D(2) dopamine receptor (Canis lupus familiaris) (UniProt Q9GJU1); test: Evaluated for the dopamine D2 receptor antagonistic activity (antagonism of the apomorphine-induced emesis in dogs) at a dose of 3.0 mg/kg administered perorally (po).; assay type: functional, organism-based; design: dose 3 mg/kg
# Chain of D(2) dopamine receptor (Canis lupus familiaris) (Q9GJU1 whole entry): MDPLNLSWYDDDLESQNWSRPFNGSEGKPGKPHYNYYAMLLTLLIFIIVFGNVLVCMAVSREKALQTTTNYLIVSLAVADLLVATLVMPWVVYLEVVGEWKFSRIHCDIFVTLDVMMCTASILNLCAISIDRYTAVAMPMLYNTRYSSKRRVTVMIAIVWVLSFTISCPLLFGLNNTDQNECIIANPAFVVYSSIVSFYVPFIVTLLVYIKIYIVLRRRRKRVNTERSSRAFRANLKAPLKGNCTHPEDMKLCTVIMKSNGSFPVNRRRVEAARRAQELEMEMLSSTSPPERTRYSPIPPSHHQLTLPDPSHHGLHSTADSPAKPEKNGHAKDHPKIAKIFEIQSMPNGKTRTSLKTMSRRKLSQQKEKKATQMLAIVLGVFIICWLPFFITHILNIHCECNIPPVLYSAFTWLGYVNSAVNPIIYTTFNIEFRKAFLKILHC
# Method in brief: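 Male beagle dogs (10-16 kg), groups of three to six, pretreated with test compound; 2 h later apomorphine hydrochloride 0.3 mg/kg s.c.; emetic episodes counted over 1 h. Modified Janssen method.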
# [24] = tested on: dopamine D2 receptor (Canis familiaris); test: Evaluated for the dopamine D2 receptor antagonistic activity (antagonism of apomorphine-induced emesis in dogs) at a dose of 3.0 mg/kg administered perorally; conditions: Canis lupus familiaris
# [25] = target: D(2) dopamine receptor (Canis lupus familiaris) (UniProt Q9GJU1); conditions: 3.0 mg/kg
# [26] = tested on: Rattus norvegicus; test: Evaluated for the effects on the gastric emptying rates of resin pellets solid meal through the stomach in rats, at a dose of 10 mg/kg administered perorally; assay type: functional; conditions: route oral; method in brief: as §2
structure (smiles),measurement,setting,value
COc1cc(N)c(Cl)cc1C(=O)NCCC1CN(Cc2ccccc2)CCO1.O=C(O)/C=C/C(=O)O (stereo not drawn),GE,[1],35%
COc1cc(Cl)c(N)cc1C(=O)NCC1CN(Cc2ccccc2)CCO1 (stereo not drawn),GE,[1],10%
CCOc1cc(N)c(Cl)cc1C(=O)NCCC1CN(Cc2ccccc2)CCO1 (stereo not drawn),GE,[1],45%
COc1ccccc1C(=O)NCC1CN(Cc2ccccc2)CCO1.O=C(O)/C=C/C(=O)O (stereo not drawn),GE,[1],17%
COc1cc(C(=O)NCC2CN(Cc3ccccc3)CCO2)cc(OC)c1OC.O=C(O)C(=O)O (stereo not drawn),GE,[1],11%
COc1cc(N)c([N+](=O)[O-])cc1C(=O)NCC1CN(Cc2ccccc2)CCO1.O (stereo not drawn),GE,[1],14%
COc1cc(N)c(Cl)cc1C(=O)NC1CCN(CCCOc2ccc(F)cc2)CC1OC (stereo not drawn) [CISAPRIDE],GE,[2],50%
same,GE,[3],36%
same,GE,[4],29%
same,GE,[5],14%
same,GE,[6],38%
same,GE,[7],43%
same,GE,[8],47%
same,GE,[9],24%
COc1cc(N)ccc1C(=O)NCC1CN(Cc2ccccc2)CCO1 (stereo not drawn),GE,[1],11%
Nc1cc(O)c(C(=O)NCC2CN(Cc3ccccc3)CCO2)cc1Cl.O (stereo not drawn),GE,[1],36%
COc1cc(NC(C)=O)ccc1C(=O)NCC1CN(Cc2ccccc2)CCO1.O (stereo not drawn),GE,[1],24%
CC(=O)Nc1cc(O)c(C(=O)NCC2CN(Cc3ccccc3)CCO2)cc1Cl (stereo not drawn),GE,[1],11%
COc1ccc(Cl)cc1C(=O)NCC1CN(Cc2ccccc2)CCO1.Cl (stereo not drawn),GE,[1],19%
CCOc1ccc(S(N)(=O)=O)cc1C(=O)NCC1CN(Cc2ccccc2)CCO1 (stereo not drawn),GE,[1],19%
COc1cc(N)c(Cl)cc1C(=O)N(C)CC1CN(Cc2ccccc2)CCO1.O=C(O)/C=C/C(=O)O (stereo not drawn),GE,[1],15%
CCSc1ccc(S(N)(=O)=O)cc1C(=O)NCC1CN(Cc2ccccc2)CCO1 (stereo not drawn),GE,[1],27%
COc1cc(N)c(Cl)cc1C(=O)NCC1CN(Cc2ccccc2)CCO1 (stereo not drawn) [listing 1 of 2 here],GE,[10],49%
same,GE,[11],52%
same,GE,[12],78%
same,GE,[13],50%
same,GE,[14],68%
same,GE,[15],70%
same,GE,[16],35%
same,GE,[1],26%
same,GE,[17],49%
same,GE,[18],18%
same,GE,[19],46%
Nc1ccc(C(=O)NCC2CN(Cc3ccccc3)CCO2)cc1Cl.O=C(O)C(=O)O (stereo not drawn),GE,[1],30%
CN(C)c1cc(O)c(C(=O)NCC2CN(Cc3ccccc3)CCO2)cc1Cl.O=C(O)C(=O)O (stereo not drawn),GE,[1],27%
O=C(NCC1CN(Cc2ccccc2)CCO1)c1c(F)c(F)c(F)c(F)c1F.O=C(O)C(=O)O (stereo not drawn),GE,[1],9%
COc1c(Cl)cc(Cl)c(OC)c1C(=O)NCC1CN(Cc2ccccc2)CCO1 (stereo not drawn),GE,[1],4%
CCOc1cc(N)c(Cl)cc1C(=O)NCC1CN(Cc2ccccc2)CCO1.O (stereo not drawn),GE,[20],52%
same,GE,[2],56%
same,GE,[4],23%
same,GE,[5],34%
same,GE,[6],38%
same,GE,[21],58%
same,GE,[7],49%
same,GE,[8],54%
same,GE,[22],76%
same,inhibition,[23],5%
same,GE,[9],35%
COc1cc(N)c(Cl)cc1C(=O)OCC1CN(Cc2ccccc2)CCO1 (stereo not drawn),GE,[1],17%
COc1cc(N)c(Cl)cc1C(=O)NCC1CN(Cc2ccccc2)CCO1.Cl (stereo not drawn),GE,[1],39%
CNc1cc(OC)c(C(=O)NCC2CN(Cc3ccccc3)CCO2)cc1Cl.O=C(O)/C=C/C(=O)O (stereo not drawn),GE,[1],14%
COc1cc(N)c(Cl)cc1C(=O)NCCCC1CN(Cc2ccccc2)CCO1.O=C(O)C(=O)O (stereo not drawn),GE,[1],23%
O=C(NCC1CN(Cc2ccccc2)CCO1)c1ccc2c(c1)OCO2.O=C(O)/C=C/C(=O)O (stereo not drawn),GE,[1],34%
COc1ccc(S(N)(=O)=O)cc1C(=O)NCC1CN(Cc2ccccc2)CCO1 (stereo not drawn),GE,[1],24%
CCOc1cc(N(C)C)c(Cl)cc1C(=O)NCC1CN(Cc2ccccc2)CCO1.O=C(O)C(=O)O (stereo not drawn),GE,[1],51%
COc1cc(N)c(Br)cc1C(=O)NCC1CN(Cc2ccccc2)CCO1 (stereo not drawn),GE,[1],10%
COc1cc(N)c(Cl)cc1C(=O)NCC1CN(Cc2ccccc2)CCO1 (stereo not drawn) [listing 2 of 2 here],inhibition,[24],4%
CCOc1cc(N)c(Cl)cc1C(=O)NCCCC1CN(Cc2ccccc2)CCO1 (stereo not drawn),GE,[1],18%
O=C(NCC1CN(Cc2ccccc2)CCO1)c1cccc2c1OCO2.O=C(O)/C=C/C(=O)O (stereo not drawn),GE,[1],30%
CCN(CC)CCNC(=O)c1cc(Cl)c(N)cc1OC [METOCLOPRAMIDE],GE,[2],26%
same,GE,[3],20%
same,GE,[4],-10%
same,GE,[6],28%
same,GE,[7],31%
same,inhibition,[25],100%
same,GE,[8],21%
same,GE,[22],23%
same,GE,[26],43%
CCN(CC)c1cc(OC)c(C(=O)NCC2CN(Cc3ccccc3)CCO2)cc1Cl.O=C(O)C(=O)O (stereo not drawn),GE,[1],21%
NS(=O)(=O)c1ccc(Cl)c(C(=O)NCC2CN(Cc3ccccc3)CCO2)c1 (stereo not drawn),GE,[1],18%
COc1cc(Cl)ccc1C(=O)NCC1CN(Cc2ccccc2)CCO1.Cl (stereo not drawn),GE,[1],23%
COc1cc(N(C)C)c(Cl)cc1C(=O)NCC1CN(Cc2ccccc2)CCO1.O=C(O)/C=C/C(=O)O (stereo not drawn),GE,[2],47%
same,GE,[3],43%
same,GE,[4],33%
same,GE,[5],27%
same,GE,[6],43%
same,GE,[21],15%
same,GE,[7],49%
same,GE,[8],52%
same,GE,[22],5%
same,inhibition,[23],0%
same,GE,[9],7%
CN(C)c1c(Cl)cc(C(=O)NCC2CN(Cc3ccccc3)CCO2)c(O)c1Cl.O=C(O)C(=O)O (stereo not drawn),GE,[1],14%
